These results are taken from publication PMC4691888 (Genes & Development, 2015).

Numbering of substitutions follows the chain as printed. No end group written: not given here. Me2 = α-N-dimethylated N-terminal residue

For series [1], the target named is T1, human NRMT1 (Homo sapiens, UniProt Q9BV86).
T1 sequence (Q9BV86 1-223): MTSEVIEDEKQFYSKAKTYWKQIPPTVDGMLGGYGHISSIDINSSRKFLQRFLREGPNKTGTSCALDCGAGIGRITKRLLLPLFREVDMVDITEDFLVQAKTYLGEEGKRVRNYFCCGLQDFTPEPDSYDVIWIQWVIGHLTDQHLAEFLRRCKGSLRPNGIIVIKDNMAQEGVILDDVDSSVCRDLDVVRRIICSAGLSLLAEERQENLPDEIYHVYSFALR
Conditions: ref Okada et al. 2007; Tooley et al. 2010; Bailey et al. 2013; cited from earlier work.

Series [2] addresses T1, human NRMT1. Put plainly: MALDI-TOF MS-based methylation assay of native and mutant CENP-A. Type of series: biochemical. The conditions noted are these: 5 h incubation, CENP-A (1-9) peptides. Summed up: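 Recombinant His-tagged human NRMT1, expressed in E. coli and purified, incubated 5 h with native or mutant CENP-A peptides. Methylated products detected by MALDI-TOF mass spectrometry. Abundance of each methylation state scored semi-quantitatively (full or half abundance levels); products not detected are recorded as ND.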

In series [3] the target is T1, human NRMT1. Description: Thermofluor shift assay. Type of series: binding. Conditions: CENP-A (1-9) peptides, 360 μM; 1 mg/mL NRMT1, 180 μM SAH, pH 8.0.
Another series deals with human NRMT1 (human) (UniProt Q9BV86). Description: thermofluor shift assay.
Series [4] has as its target T1, human NRMT1. Put plainly: Histone peptide methylation profiling by NRMT1. The conditions noted are these: nine-residue N-terminal histone peptides; MALDI-TOF MS. Type of series: biochemical. The procedure, abridged: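 Wild-type human NRMT1, produced recombinantly in E. coli and purified as a His-tagged protein, incubated with native or mutant peptide substrates for 5 h. Methylated products detected by MALDI-TOF MS and scored semi-quantitatively by relative abundance of each methylation state (full or half abundance), with not-detected products recorded as ND.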

The target of another series is T2, human NRMT1 D180N (human, UniProt Q9BV86 1-223, D180N).
T2 sequence: T1 sequence (Q9BV86 1-223) with D180N
Put plainly: cell-based or functional assay.

The target of series [5] is T3, human NRMT1 (human, UniProt Q9BV86 1-223).
T3 sequence (looked up): T1 sequence (Q9BV86 1-223)
Description: ITC.

For series [6], the target named is T3, human NRMT1. Put plainly: thermofluor shift assay.

As for “myosin light chain 3: reported NRMT1 substrate protein”, in the series with human NRMT1 [1], the “reported NRMT1 substrate, in words” value is recorded as “reported NRMT1 substrates”.
Take (G1P)PRRRSRKP: the “methylation capacity / state preference, in words” value at human NRMT1 [2] is reported as “full state”. Besides, at human NRMT1 [3], the “Tm increase (stabilization) compared with NRMT1-SAH binary complex” value (shortened to “Tm increase (stabilization)”) stood at 5.5 °C.
For the molecule α-N-monomethylated CENP-A peptide, in the series with human NRMT1 (human), the Tm of the NRMT1–CENP-A complex is 49 °C.
As for PPKTSGKAA [DmH2B (fruit fly)], the “methylation by NRMT1, in words” value at human NRMT1 [4] was “dimethylation”.
With (G1A)PRRRSRKP, at human NRMT1 [2], the “methylation capacity / state preference, in words” value is “full state”. For the same molecule, the “Tm increase (stabilization)” value on human NRMT1 [3] was found to be 1.5 °C.
On to α-N-trimethylated CENP-A peptide, for which the Tm of the NRMT1–CENP-A complex with human NRMT1 (human) worked out at 50 °C.
Turning to (G1S)PRRRSRKP, the “methylation capacity / state preference, in words” value on human NRMT1 [2] is listed as “α-N-monomethylation being the major product form”. Moreover, the “Tm increase (stabilization)” value at human NRMT1 [3] was 3 °C.

B1: CENP-A (1–9) peptide, unmodified (peptide)
peptide: GPRRRSRKP
On to B1, for which the “in vitro methylation assay of CENP-A, drop of activity against wild-type enzyme” value in the series with human NRMT1 D180N was approximately 4 fold.

B2: α-N-dimethylated CENP-A (1–9) peptide (peptide)
peptide: Me2-GPRRRSRKP
For B2, in the series with human NRMT1 [5], the affinity, expressed as Kd, was 390 nM and the dH was -11.8 kcal/mol. For the same molecule, the “Tm of the NRMT1–CENP-A complex” value in the series with human NRMT1 [6] was 52.5 °C.

B3: CENP-B: reported NRMT1 substrate protein (protein, UniProt P07199 2-599, looked up)
Major centromere autoantigen B: GPKRRQLTFREKSRIIQEVEENPDLRKGEIARRFNIPPSTLSTILKNKRAILASERKYGVASTCRKTNKLSPYDKLEGLLIAWFQQIRAAGLPVKGIILKEKALRIAEELGMDDFTASNGWLDRFRRRHGVVSCSGVARARARNAAPRTPAAPASPAAVPSEGSGGSTTGWRAREEQPPSVAEGYASQDVFSATETSLWYDFLPDQAAGLCGGDGRPRQATQRLSVLLCANADGSEKLPPLVAGKSAKPRAGQAGLPCDYTANSKGGVTTQALAKYLKALDTRMAAESRRVLLLAGRLAAQSLDTSGLRHVQLAFFPPGTVHPLERGVVQQVKGHYRQAMLLKAMAALEGQDPSGLQLGLTEALHFVAAAWQAVEPSDIAACFREAGFGGGPNATITTSLKSEGEEEEEEEEEEEEEEGEGEEEEEEGEEEEEEGGEGEELGEEEEVEEEGDVDSDEEEEEDEESSSEGLEAEDWAQGVVEAGGSFGAYGAQEEAQCPTLHFLEGGEDSDSDSEEEDDEEEDDEDEDDDDDEEDGDEVPVPSFGEAMAYFAMVKRYLTSFPIDDRVQSHILHLEHDLVHVTRKNHARQAGVRGLGHQS
Consider B3, for which the “reported NRMT1 substrate, in words” value with human NRMT1 [1] is recorded as “reported NRMT1 substrates”.

B4: retinoblastoma protein: reported NRMT1 substrate protein (protein, UniProt P06400 2-928, looked up)
Retinoblastoma-associated …: PPKTPRKTAATAAAAAAEPPAPPPPPPPEEDPEQDSGPEDLPLVRLEFEETEEPDFTALCQKLKIPDHVRERAWLTWEKVSSVDGVLGGYIQKKKELWGICIFIAAVDLDEMSFTFTELQKNIEISVHKFFNLLKEIDTSTKVDNAMSRLLKKYDVLFALFSKLERTCELIYLTQPSSSISTEINSALVLKVSWITFLLAKGEVLQMEDDLVISFQLMLCVLDYFIKLSPPMLLKEPYKTAVIPINGSPRTPRRGQNRSARIAKQLENDTRIIEVLCKEHECNIDEVKNVYFKNFIPFMNSLGLVTSNGLPEVENLSKRYEEIYLKNKDLDARLFLDHDKTLQTDSIDSFETQRTPRKSNLDEEVNVIPPHTPVRTVMNTIQQLMMILNSASDQPSENLISYFNNCTVNPKESILKRVKDIGYIFKEKFAKAVGQGCVEIGSQRYKLGVRLYYRVMESMLKSEEERLSIQNFSKLLNDNIFHMSLLACALEVVMATYSRSTSQNLDSGTDLSFPWILNVLNLKAFDFYKVIESFIKAEGNLTREMIKHLERCEHRIMESLAWLSDSPLFDLIKQSKDREGPTDHLESACPLNLPLQNNHTAADMYLSPVRSPKKKGSTTRVNSTANAETQATSAFQTQKPLKSTSLSLFYKKVYRLAYLRLNTLCERLLSEHPELEHIIWTLFQHTLQNEYELMRDRHLDQIMMCSMYGICKVKNIDLKFKIIVTAYKDLPHAVQETFKRVLIKEEEYDSIIVFYNSVFMQRLKTNILQYASTRPPTLSPIPHIPRSPYKFPSSPLRIPGGNIYISPLKSPYKISEGLPTPTKMTPRSRILVSIGESFGTSEKFQKINQMVCNSDRVLKRSAEGSNPPKPLKKLRFDIEGSDEADGSKHLPGESKFQQKLAEMTSTRTRMQKQKMNDSMDTSNKEEK
Take B4: in the series with human NRMT1 [1], the “reported NRMT1 substrate, in words” value is recorded as “reported NRMT1 substrates”.

B5: myosin light chain 2: reported NRMT1 substrate protein (protein, UniProt P10916 2-166, looked up)
Myosin regulatory light chain …: APKKAKKRAGGANSNVFSMFEQTQIQEFKEAFTIMDQNRDGFIDKNDLRDTFAALGRVNVKNEEIDEMIKEAPGPINFTVFLTMFGEKLKGADPEETILNAFKVFDPEGKGVLKADYVREMLTTQAERFSKEEVDQMFAAFPPDVTGNLDYKNLVHIITHGEEKD
In the case of B5, the “reported NRMT1 substrate, in words” value with human NRMT1 [1] was “reported NRMT1 substrates”.

B6: kelch-like protein 31: reported NRMT1 substrate protein (protein, UniProt Q9H511 2-634, looked up)
Kelch-like protein 31: APKKKIVKKNKGDINEMTIIVEDSPLNKLNALNGLLEGGNGLSCISSELTDASYGPNLLEGLSKMRQENFLCDLVIGTKTKSFDVHKSVMASCSEYFYNILKKDPSIQRVDLNDISPLGLATVIAYAYTGKLTLSLYTIGSIISAAVYLQIHTLVKMCSDFLIREMSVENCMYVVNIAETYSLKNAKAAAQKFIRDNFLEFAESDQFMKLTFEQINELLIDDDLQLPSEIVAFQIAMKWLEFDQKRVKYAADLLSNIRFGTISAQDLVNYVQSVPRMMQDADCHRLLVDAMNYHLLPYHQNTLQSRRTRIRGGCRVLVTVGGRPGLTEKSLSRDILYRDPENGWSKLTEMPAKSFNQCVAVMDGFLYVAGGEDQNDARNQAKHAVSNFCRYDPRFNTWIHLASMNQKRTHFSLSVFNGLVYAAGGRNAEGSLASLECYVPSTNQWQPKTPLEVARCCHASAVADGRVLVTGGYIANAYSRSVCAYDPASDSWQELPNLSTPRGWHCAVTLSDRVYVMGGSQLGPRGERVDVLTVECYSPATGQWSYAAPLQVGVSTAGVSALHGRAYLVGGWNEGEKKYKKCIQCFSPELNEWTEDDELPEATVGVSCCTLSMPNNVTRESRASSVSSVPVSI
Take B6: the “reported NRMT1 substrate, in words” value with human NRMT1 [1] is on record as “reported NRMT1 substrates”.

B7: regulator of chromosome condensation 1 (RCC1): reported NRMT1 substrate protein (protein, UniProt P18754 2-421, looked up)
Regulator of chromosome …: SPKRIAKRRSPPADAIPKSKKVKVSHRSHSTEPGLVLTLGQGDVGQLGLGENVMERKKPALVSIPEDVVQAEAGGMHTVCLSKSGQVYSFGCNDEGALGRDTSVEGSEMVPGKVELQEKVVQVSAGDSHTAALTDDGRVFLWGSFRDNNGVIGLLEPMKKSMVPVQVQLDVPVVKVASGNDHLVMLTADGDLYTLGCGEQGQLGRVPELFANRGGRQGLERLLVPKCVMLKSRGSRGHVRFQDAFCGAYFTFAISHEGHVYGFGLSNYHQLGTPGTESCFIPQNLTSFKNSTKSWVGFSGGQHHTVCMDSEGKAYSLGRAEYGRLGLGEGAEEKSIPTLISRLPAVSSVACGASVGYAVTKDGRVFAWGMGTNYQLGTGQDEDAWSPVEMMGKQLENRVVLSVSSGGQHTVLLVKDKEQS
In the case of B7, in the series with human NRMT1 [1], the “reported NRMT1 substrate, in words” value is on record as “reported NRMT1 substrates”.
